# Assay: Toxicity liver stage against HepG2, at 10uM
# Type: cell-based
# Design: test concentration 10 uM, cell line HepG2-A16-CD81EGFP
# Details: human, HepG2-A16-CD81EGFP cells; read-out: INHIBITION
# How it was run: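 Uninfected HepG2-A16-CD81EGFP cells, 3 × 10^3 per well, 1536-well, plated on prespotted compound at 10 μM final, parasite-free screening media added to match infected plates; puromycin 10 μM positive, DMSO 0.5% negative; run in parallel with 48 h PbLuc assay at 37 °C, 5% CO2; viability by CellTiter-Glo luminescence, normalized to controls.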
row,SMILES,cytotoxicity at 10 µM [%]
1,c1ccc(O[C@H]2COCCN(CC3CC3)C2)cc1,5.76
2,COc1ccc(C(=O)N2CCN3C(=O)CNC(=O)[C@@H]3C2)cc1,-7.1
3,CCN(CC)CC[C@H]1CN(C(=O)CC(C)(C)C)CC[C@H]1CC(=O)O,-0.668
4,CSc1ncccc1C(=O)N(CCO)Cc1ccccc1,2.22
5,O=C(c1cccc(C(F)(F)F)c1)N1CC(=O)N(C2CCC2)CC(O)C1 (configuration not stated),-3.16
6,Cc1ccc2c(c1)C1(CC(=O)Nc3[nH]ncc31)C(=O)N2C (configuration not stated),-1.6
7,N#Cc1nc(COc2ccc3c(c2)OCO3)oc1N1CCCCCC1,-34.6
8,CC1CC(=O)c2cc(C(=O)N3CCc4ccccc43)c(=O)[nH]c2C1 (configuration not stated),-5.67
9,Cn1cc(NC(=O)CNC(=O)N2CCN(c3ccccc3)CC2)cn1,0.0207
10,Cn1nc(N2CCCC(C(=O)Nc3nccs3)C2)ccc1=O (configuration not stated),3.19
11,CCOC(=O)CN1CCC2(CCCN(CCOc3ccccc3)C2)C1 (configuration not stated),-2.63
12,O=C([C@H]1CCCO1)N1CC[C@@H](O)[C@@H]1Cc1ccccc1,1.41
13,Cn1cccc1C(=O)N1CCc2ccc(=O)n(C)c2CC1,-0.756
14,Cc1cc(C(=O)N2C[C@@H]3COC[C@]3(c3nnc(C(C)C)o3)C2)on1,-2.52
15,CCOc1cc(C)c(-c2cc(N)[nH]n2)cc1OCC,-7.27
16,O=c1c2cn[nH]c2nc(SCCN2CCOCC2)n1-c1ccccc1,0.219
17,CCO[C@@H]1CO[C@@]2(CCCN(C(=O)c3ccc(OC)c(F)c3)C2)C1,3.02
18,CCn1cc(S(=O)(=O)N(CCc2ccccc2)Cc2ccn(C)n2)cn1,2.6
19,Cc1ccc(NC(=O)c2n[nH]c(-n3cnnc3)n2)cc1C,-1.4
20,CCCC(=O)NCCc1cc(NC)nc(-c2ccccn2)n1,1.12
21,CCC(=O)NCCc1cc2nc(-c3ccncc3)ccn2n1,1.65
22,COc1ccccc1CN1CCCC(Cc2nccnc2N)C1 (configuration not stated),-3.81
23,CCC(=O)N1CCC(c2ncncc2C)CC1,-11.5

row,SMILES,cytotoxicity at 10 µM [%]
1,CC(C)NC(=O)N1CCCCCC1C1CCN(c2ncccn2)CC1 (configuration not stated),-23.2
2,Cc1cc(N(C)C)nc(N2CCn3c(nnc3C3CC3)C2)n1,0.485
3,CS(=O)(=O)CCn1ccc(NC(=O)Cc2ccccc2F)n1,3.73
4,CC(O)CN(C(=O)NC1CCN(CC2CCCCC2)CC1)C(C)C (configuration not stated),7.46
5,Cc1noc(C)c1CN(C)C(=O)C1CCCCN1CC(C)C (configuration not stated),2.64
6,Cc1cccc2nc(CN3CCCC(C)C3)cc(=O)n12 (configuration not stated),2.46
7,Cc1ccc(C(=O)Nc2ccccc2N2CCCC2)n1C,5.55
8,CN(CCOc1ccc(F)cc1)S(=O)(=O)c1cnn(C)c1,-3.23
9,Cc1ccc(CNC(=O)C2CCN(C(=O)C(C)C)CC2)n1C,5.71
10,CCC(CC)N(Cc1cc(=O)n(C)c(=O)n1C)C1CC1,15.8
11,Cc1nnc(C(C)Nc2cccc(COCCOC(C)C)c2)o1 (configuration not stated),2.29
12,CN(C1CCN(c2ccccn2)CC1)S(=O)(=O)c1ccccc1F,14
13,COCCNC(=O)C1(c2ccc(C)c(OC)c2)CCCC1,-3.21
14,Fc1ccc(CNC2CCN(CCc3ccncc3)CC2)cc1F,-12.6
15,Cc1ccc(CNC(=O)C2CCCCN2C(=O)OC(C)(C)C)cn1 (configuration not stated),-0.408
16,Cc1nc(C)n(C2CCCN(C(=O)CCc3cn(C)nc3C)C2)n1 (configuration not stated),-11.5
17,O=C(NCCSCc1ccc(Br)s1)C1CCCN(C(=O)c2cccs2)C1 (configuration not stated),-1.79
18,COc1ncnc(N)c1CNCCOc1ccccc1Cl,6.24
19,CCCN1C(=O)C2(CCCCC2)NC1c1c[nH]nc1-c1cccnc1 (configuration not stated),4.59
20,CC(C)=CCN1CCN(C(=O)C2CC2)CC1,6.64
21,CC(C)c1nccn1CCn1cnc2ccsc2c1=O,4.4
22,NS(=O)(=O)c1cnn(-c2ccc(NC(=O)C3CCCCC3)cn2)c1,2.27
23,CCOc1cc(CNC(C)c2ccc(F)cc2)ccn1 (configuration not stated),10.9

row,SMILES,cytotoxicity at 10 µM [%]
1,c1ccc(Cc2nc(CNCCn3cccn3)cs2)cc1,-2.79
2,CSc1ccc(OCCN2CCNC(=O)CC2)cc1,5.59
3,COc1ccccc1CN(Cc1nc(Cc2ccccc2)no1)C1CC1,9.54
4,CC(C)(C)C(O)CN1CCN(CC(=O)NCC(F)(F)F)CC1 (configuration not stated),-10.2
5,Cc1cc(NCC(C)C)ccc1C(=O)N(C)C,9.86
6,COCC1CN(C(=O)Nc2cc(Br)ccc2F)CCO1 (configuration not stated),-0.749
7,Cc1nc(C2CCCN(C(=O)CN3CCCNC3=O)C2)sc1C (configuration not stated),10.4
8,Cn1cc(N2CCC(NC(=O)c3c(F)cccc3F)C2=O)cn1 (configuration not stated),2.5
9,CCn1cnnc1C1CCN(C(=O)c2cnc3ccccc3n2)CC1,-8.59
10,CC(=O)NCc1nnn2c1CN(c1ncc(C)cn1)CCC2,-102
11,CN(CCCc1cnn(C)c1)c1nccc(-c2cc(C(=O)O)ccn2)n1,-3.29
12,CN(CC1(CO)CCOCC1)[C@@H]1c2ccccc2C2(CCNCC2)[C@H]1O,-6.87
13,CCCN1CCN(C(=O)c2cccc(C)n2)[C@H]2CS(=O)(=O)C[C@H]21,2.13
14,CC1(C)CNC(=O)c2nc(C3CCN(C(=O)C4CC4)CC3)[nH]c2C1,2.26
15,CC(C)(C)CC(=O)N1CCC(n2cc(C3(O)CCCC3)nn2)CC1,8.64
16,CCOCc1nc(-c2cccc(OC)c2OC)n(C2CCN(C)CC2)n1,-1.76
17,CC(C1CCN(Cc2c(Cl)ccc(O)c2Cl)CC1)N1CCN(C)CC1 (configuration not stated),-12
18,CN(Cc1nccs1)C1CCN(c2ncccn2)CC1,10.1
19,Cc1cnn(CC2CCN(c3cc(C(C)C)nc4ccnn34)CC2)c1,-10.5
20,O=S(=O)(N1CCOCC1)N1CCCCC1CCc1ccc(O)cc1 (configuration not stated),-4.44
21,CCS(=O)(=O)N1CCC(c2nnc(CN3CCCCCC3)n2C)CC1,-8.01
22,N#Cc1cccc(OC23CCCN(CC2)C3)c1 (configuration not stated),1.73
23,Cc1cccc2[nH]c(-c3cn(C4CCNCC4)nn3)nc12,-6.47

row,SMILES,cytotoxicity at 10 µM [%]
1,CN(C)CC(=O)N1CCc2cccc(S(=O)(=O)N3CCOCC3)c2C1,6.8
2,CCCN1CCCC2(CCN(Cc3cncn3C3CCCC3)C2)C1=O (configuration not stated),-13
3,CCCN1CCCC2(CCN(S(=O)(=O)c3cc(C)nn3CC)C2)C1=O (configuration not stated),4.82
4,CCc1cc(N2CCC(NCCc3ccc(C)o3)CC2)nc(C)n1,-0.554
5,CC(C)N1CCCC(C(=O)N2CCN(c3cccc(C(=O)O)c3)CC2)C1 (configuration not stated),9.45
6,CC1=C(C(=O)NCc2cccnc2-n2cnc3ccccc32)OCCO1,-2
7,Cc1c(NC(=O)NC2CN3CCC2CC3)cccc1C(=O)N1CCCC1 (configuration not stated),10.1
8,CCCc1ccc(CN2CCC3(CCC(=O)N(C)CC3)CC2)o1,-4.35
9,CC(=O)N1CCN(Cc2ccc(C(F)(F)F)c(F)c2)CC(O)C1 (configuration not stated),-2.2
10,CC(=O)N1CCCN(C(=O)c2cnn(C(C)(C)C)c2C)CC1,2.89
11,Cc1nnc(NC(=O)NCc2ccc(OC(C)C)nc2)s1,-10.4
12,Cc1cc2n(n1)CC(CNCc1ccc(Oc3ccccc3)nc1)CN2 (configuration not stated),-10.1
13,CC(C)c1noc(CCCC(=O)N2CCN(Cc3ccsc3)CC2)n1,-5.19
14,O=C(c1ccc2c(c1)COC2)N1CCN(CCO)CC1,-16.5
15,CCn1ncc2c1CCCC2NCc1ccc(OC)c(F)c1 (configuration not stated),-6.07
16,Cc1nnc2n1CCN(C(=O)c1ccnc(N(C)C)c1)C2,-16.2
17,CCC(CC)C(=O)N(C)CC(=O)Nc1ccc(Br)cn1,-11.2
18,Cc1cc(C)n(CC2CCCN2C(=O)c2c(C)noc2C)n1 (configuration not stated),-13.8
19,O=C(NCCNc1ncccn1)C1CC(=O)N(C2CCCC2)C1 (configuration not stated),-16.2
20,CC(C)CN1CC(C(=O)NCCNc2ncccn2)CC1=O (configuration not stated),-23
21,Cc1nc(C2CCCN2CCCc2nc3ccccc3o2)no1 (configuration not stated),-9.24
22,O=C(NCCNc1ncccn1)N1CCN(C2CCCC2)CC1,-10
23,COc1c(C2CCCN2CC(=O)Nc2ccncc2)c(C)nn1C (configuration not stated),-12.7

row,SMILES,cytotoxicity at 10 µM [%]
1,Cc1ccc2cc(C(=O)N3CCC(Nc4cccnn4)CC3)[nH]c2c1,-21
2,CC(Cn1ccnc1)NC(=O)N1CCCN(Cc2cccs2)CC1 (configuration not stated),-12.4
3,Cc1nc(C)n(CC2CN(CCC(=O)N3CCCCC3)CCO2)n1 (configuration not stated),-4.64
4,O=C(CCSc1ccccc1F)NS(=O)(=O)c1ccc2c(c1)OCCO2,-0.841
5,O=C(CCc1ccc(F)cc1)NS(=O)(=O)c1ccc2c(c1)OCCO2,-12.8
6,Cc1nnc(CN2CCN(CCOc3ccccc3C#N)CC2)n1C,-5.8
7,O=C(NCc1cc[nH]n1)N1CCCCC(N2CCCC2)C1 (configuration not stated),-11.5
8,COc1cccc(CCNC(=O)CN2CCCC2c2noc(C)n2)c1 (configuration not stated),-0.489
9,CC(NC(=O)CCC(=O)c1cccs1)c1nnc2n1CCCCC2 (configuration not stated),-7.76
10,COCCN(Cc1nc2c(cnn2C)c(=O)[nH]1)Cc1ccco1,-5.04
11,O=C(C1CCCCC1)N1CC2(CCNCC2)C1,-8.58
12,CCOC(=O)N1CC2(CCNCC2)c2cc(Cl)ccc21,-0.449
13,Cc1ccc(CN2CCCC3(CCCC(=O)N3)C2)s1 (configuration not stated),-0.361
14,c1ccc(CN2CCCC3(CCN(Cc4cccs4)C3)C2)nc1 (configuration not stated),-8.75
15,Cn1cnc(S(=O)(=O)N2CC3(CCN(Cc4ccncc4)C3)C2)c1,-113
16,Cn1nnc2c1CCN(Cc1ccccn1)C2COCc1ccccc1 (configuration not stated),-117
17,CC[C@@H]1N(Cc2ccc(F)cc2)CCC[C@]12CCC(=O)N2C,9.42
18,CC(=O)N1[C@H](Cn2cncn2)C[C@@H]2CN(c3ncc(F)cn3)CC[C@@H]21,-5.09
19,CS(=O)(=O)N1C[C@@H]2CC[C@H]1CN(Cc1ccncc1)C2,-2.34
20,CN(C)S(=O)(=O)N1C[C@@H]2C[C@H](C(=O)NCc3ccccc3)[C@H](C1)O2,4.09
